EP2 modulator: modulates human prostaglandin E2 receptor EP2 signaling; P43116; EP2-expressing cells, cAMP HTRF FRET, PGE2 co-stimulation; induction, % at 25 µM; 260,000 tested, 0.83% active;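 active = compounds whose cAMP rise, as percent of the full-agonist control response, exceeds 60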;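 note: rat C6 glioma line stably carrying human EP2 under a CMV promoter; the protocol text gives 20 µM as final concentration; 100% = response of wells given 1 µM PGE2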
Target sequence (P43116 whole entry, looked up): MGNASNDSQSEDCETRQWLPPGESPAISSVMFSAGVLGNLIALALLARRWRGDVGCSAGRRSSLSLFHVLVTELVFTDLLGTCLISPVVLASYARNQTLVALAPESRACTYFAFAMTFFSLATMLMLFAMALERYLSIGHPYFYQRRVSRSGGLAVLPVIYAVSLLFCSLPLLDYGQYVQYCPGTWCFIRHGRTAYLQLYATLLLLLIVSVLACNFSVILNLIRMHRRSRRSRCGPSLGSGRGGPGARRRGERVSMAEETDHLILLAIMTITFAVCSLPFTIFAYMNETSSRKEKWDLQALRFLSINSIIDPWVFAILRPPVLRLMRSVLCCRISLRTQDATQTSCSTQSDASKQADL
PGE2 EP2 inh: EP2 receptor (human) inhibition; P43116; C6 glioma cells expressing human EP2, cAMP TR-FRET; cells stimulated with saturating PGE2; inhibition, % at 25 µM; 260,000 tested, 0.52% active; AID 1422;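 active = percent inhibition above 40 after rounding to a whole number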;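 note: rat C6 glioma host cells with rolipram phosphodiesterase inhibitor present; the protocol text gives 20 µM as final concentration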
bCat nuc transl: alters nuclear translocation of beta-catenin in HeLa cells | AID 1665 | immunofluorescence imaging | 190,000 tested, 0.3% active | nuclear translocation activity, % at 5 µM;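 active = nuclear translocation activity above 50% at 5 µM, with a well cell count of 50 or more; inconclusive = wells under 50 cells across six images, flagged as toxic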;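 note: per-cell ratio of nuclear to cytoplasmic median beta-catenin stain intensity; plate controls were DMSO negative control for no effect and GSK-3 inhibitor IX positive control for full effect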
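Technique: fluorescence imaging of beta-catenin antibody stain plus DAPI / Material: human HeLa cell line / Incubation: compound treatment 24 h, 37°C, 5% CO2 / Read-out basis: % activation of per-cell nuclear versus cytoplasmic median beta-catenin signal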
MT stabilize HCS: microtubule stabilizers in HeLa cells; HeLa tubulin immunostaining HCS, 24 h; share of cells brighter than vehicle mean+2SD; % tubulin-high responders, % at 10 µM; 200,000 tested, 0.83% active;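 active = plate Z-score above 3 for both tubulin-high and condensed-nucleus cell shares, with cell loss under 80%, at 10 µM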;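 note: anti alpha tubulin signal scored within the nucleus-defined area of each cell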
HMGR II inh: blocks class II HMG-CoA reductase of Enterococcus faecalis; purified E. faecalis HMGR, NADPH absorbance 340 nm kinetic; inhibition, % at 10 µM; 190,000 tested, 0.41% active;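 active = inhibition above a set limit, the median over all tested compounds plus 3 SD, cut at about 9.5% in these data; inconclusive = no clear call, values can overlap the other calls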;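 note: enzyme runs in reverse so mevalonate oxidation gives rising NADPH absorbance; 0% = complete reaction with DMSO and 100% = background rate lacking mevalonate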
TbHK1 inh: blocks Trypanosoma brucei hexokinase 1 activity | recombinant TbHK1, G6PDH-coupled NADH A340 | inhibition, % at 10 µM | 220,000 tested, 0.11% active | AID 1430;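 active = inhibition of 50% or more in the single-dose primary screen; inactive = inhibition below 50%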
G6PDH ctr: counter-screen for TbHK1 inhibitors: Leuconostoc G6PDH inhibition; shares compounds with TbHK1 inh; purified G6PDH, NADH absorbance, 1 h; inhibition, % at 10 µM; 210 tested, 7% active; AID 2516;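 active = at least 50% inhibition in the glucose-6-phosphate dehydrogenase coupled counterscreen; inconclusive = no clear call, values can overlap the other calls; inactive = inhibition below 50%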
TbHK1 rescreen: T. brucei hexokinase 1 inhibition, rescreen | inhibition, % at 10 µM | 210 tested, 10% active | shares compounds with TbHK1 inh | recombinant TbHK1, G6PDH-coupled NADH A340 absorbance;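 active = inhibition of at least 50% in both of the two screening runs; inconclusive = at least 50% in one run, below 50% in the other; inactive = inhibition below 50% in both runs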;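 note: 0% and 100% set by the maximum and minimum signal control wells on each plate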
Active calls of the source: *; ? = inconclusive; · = no result given; ! = not active in a repeat. Most compounds without a hit are left out; they make up all but 2.4% or so of the library.

SMILES	EP2 modulator	PGE2 EP2 inh	bCat nuc transl	MT stabilize HCS	HMGR II inh	TbHK1 inh	G6PDH ctr	TbHK1 rescreen
COc1ccc([C@@H]2C[C@H](C(=O)N3CCc4ccccc4C3)N(C)S(=O)(=O)N2)cc1OC	14	·	·	·	·	·	·	·
CC1(C)OC(=O)C(=CNc2ncccn2)C(=O)O1	13	17	0	4	2	52*	-27	-25
O=C(O)C1CCCCC1C(=O)NCCCN1CCOCC1 (stereo not given)	6	22	3	3	4	51*	-7	-3
Cc1ccc2[nH]c(=O)c(CN(C(=O)c3cccs3)C3CCCCC3)cc2c1	21	10	·	·	·	·	·	·
N#Cc1c(SCC(=O)Nc2cccc(F)c2)nc2c(c1-c1cccnc1)CCCC2	6	24	·	·	·	·	·	·
OC(COc1ccc2ccccc2c1)CN1CCNCC1 (stereo not given)	-54	10	·	·	·	·	·	·
COC(=O)c1cccc(C(=O)Nc2ccc(C)cc2Br)n1	41	·	3	7	-1	-2	·	·
NC(=O)C1CCN(C(=O)c2cc(S(=O)(=O)N3CCOCC3)c(Cl)cc2Cl)CC1	3	11	-10	6	0	69*	-8	-3
CC(C)C(=O)N1CCN(c2ccc(NC(=O)c3ccccc3Cl)cc2)CC1	-25	5	·	·	·	·	·	·
COc1ccc(CCNC(=O)C2CCCCC2C(=O)O)cc1OC (stereo not given)	9	7	0	5	-4	59*	-5	3
COc1ccc(NC(=O)COC(=O)CCCOc2ccc(Cl)cc2Cl)cc1Cl	7	5	2	5	-2	-2	·	·
CCN(CC)CCCN1C(=O)c2oc3ccccc3c(=O)c2C1c1cccnc1 (stereo not given)	3	5	-5	5	-4	54*	-17	-10
COCCNC(=O)CSc1nc(-c2cccs2)cc(C(F)(F)F)n1	-35	11	·	·	·	·	·	·
Cc1cccc(NC(=S)NNC(=O)c2cc3c(s2)CCC(C)C3)c1C (stereo not given)	-36	6	·	3	0	71*	-34	-1
Cc1ccccc1-n1sc2cc(F)ccc2c1=O	-50	18	1	2	-5	55*	-2	79*
Cc1c(C(=O)N/N=C/C(C)C)[nH]c2ccc([N+](=O)[O-])cc12	-25	13	0	3	-3	-17	·	·
CCCn1c(=O)c(C(=O)NCCCl)c(O)c2ccccc21	37	8	·	·	·	·	·	·
CCn1c(CNC(=O)c2ccc(C)cc2)n[nH]c1=S	-5	4	·	·	·	·	·	·
CCCc1nn(CC(=O)NCCCn2ccnc2)c(=O)c2cc3ccsc3n12	-10	·	·	·	·	·	·	·
Cn1c(N/N=C/c2cccs2)cc(=O)n(C)c1=O	10	·	·	4	-1	-47	·	·
COc1ccc(NC(=O)/C=N/O)cc1	17	7	-3	4	-1	-1	·	·
COC(=O)c1[nH]c(=O)c2ccccc2c1OCc1ccccc1	9	12	-1	3	-1	54*	-31	-27
CCOc1ccc(-n2c3nc4ccccc4nc3c3c(=O)n(Cc4ccco4)cnc32)cc1	·	·	·	7	·	-8	·	·
O=C(O)CCCCC1CCSS1 (stereo not given)	5	8	2	4	7	86*	-39	96*
CC(=O)c1ccc(NC(=O)C2CC(c3ccc(F)cc3)=NO2)cc1 (stereo not given)	-21	5	0	5	-2	52*	2	8
COc1cc(/C=C(\C#N)c2nc3c(s2)CCCC3)ccc1O	-6	10	-1	1	-5	54*	-48	88*
COc1cc(C2C(C#N)=C(N)Oc3cc(N(C)C)ccc32)cc2c1OCO2 (stereo not given)	28	10	80*	14*	-3	59*	-7	-13
